Data from ChEMBL document CHEMBL1629621, “Evaluation of strategies for improving proteolytic resistance of antimicrobial peptides by using variants of EFK17, an internal segment of LL-37” (Antimicrob Agents Chemother, 2009).
≈ marks a conversion by molar mass, not a printed value. Calls of active or inactive are those of the source. The rule behind the calls is not given here.

Legend:
[1] = Stability of the compound at 136 uM after 4 hrs in presence of aureolysin; assay type: ADME
Method in brief: (§1)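 Peptide at 136 µM was incubated with protease (peptide:enzyme 300:1) for 4 h at 37°C in 10 mM Tris, pH 7.4. The reaction was stopped by boiling in Laemmli buffer, then run on Tris-Tricine 16.5% SDS-PAGE and Coomassie stained. Band densitometry gave the undegraded fraction, normalized to peptide incubated without enzyme. Two separate experiments.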

Staphylococcus aureus [2] = test: Antimicrobial activity against Staphylococcus aureus 29213 after 21 hrs by broth microdilution method; assay type: functional; conditions: Staphylococcus aureus, 29213, 21 h
Method in brief: (§2)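 Microtiter broth dilution at 37°C for 21 h in DEAE-refined LB medium prepared in 10 mM Tris, pH 7.4. Bacteria were grown overnight in 3% trypticase soy broth, rinsed in Tris and used at about 10^6 CFU/ml. Final peptide was 0.6–80 µM in twofold steps. Growth was read visually as pellet and at OD540. MIC is >95% inhibition with no visible pellet. Two separate experiments.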

[3] = Stability of the compound at 136 uM after 4 hrs in presence of Pseudomonas aeruginosa elastase; assay type: ADME; method in brief: as §1
[4] = Stability of the compound at 136 uM after 4 hrs in presence of […] V8 protease; assay type: ADME; method in brief: as §1
Staphylococcus aureus [5] = test: Antimicrobial activity against Staphylococcus aureus FDA 486 after 21 hrs by broth microdilution method; assay type: functional; conditions: FDA 486, 21 h; method in brief: as §2
Staphylococcus aureus [6] = test: Antimicrobial activity against Staphylococcus aureus 2844 after 21 hrs by broth microdilution method; assay type: functional; conditions: Staphylococcus aureus, 2844, 21 h; method in brief: as §2
[7] = Stability of the compound at 136 uM after 4 hrs in presence of human neutrophil elastase; assay type: ADME; method in brief: as §1
Pseudomonas aeruginosa [8] = test: Antimicrobial activity against Pseudomonas aeruginosa ATCC 27853 after 21 hrs by broth microdilution method; assay type: functional; conditions: ATCC 27853, 21 h; method in brief: as §2
Pseudomonas aeruginosa [9] = test: Antimicrobial activity against Pseudomonas aeruginosa 15159 after 21 hrs by broth microdilution method; assay type: functional; conditions: Pseudomonas aeruginosa, 15159, 21 h; method in brief: as §2
Lipid bilayer [10] = test: Binding affinity to DOPC-cholesterol liposome at 10 to 1000 uM after 45 mins by ellipsometry
Method in brief: (§3)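 Ellipsometry on DOPC-cholesterol bilayers deposited from DDM micelles onto silica. Peptide was added cumulatively in 10 mM Tris, pH 7.4, with 5 mM glucose at 37°C; […] adds 150 mM NaCl. Each step was followed 45 min to saturation. Adsorbed amount was calculated from refractive index and thickness, with dn/dc 0.154 cm3/g. Duplicates.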

[11] = Toxicity in human erythrocytes at 6 to 60 uM by hemolysis assay; assay type: cell-based; conditions: erythrocyte
Method in brief: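 EDTA-treated human erythrocytes were washed and used as a 5% suspension in PBS, pH 7.4. Cells were rotated end-over-end with peptide for 1 h at 37°C, then centrifuged. Hemoglobin was read at 540 nm relative to 2% Triton X-100, with spontaneous leakage as background. Triplicate.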

HaCaT [12] = test: Cytotoxicity against human HaCaT assessed at 6 to 60 uM by MTT assay; assay type: cell-based
Method in brief: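 HaCaT keratinocytes were seeded at 3,000 cells/well, grown to confluence in SFM-BPE-rEGF, and given 6 or 60 µM peptide overnight. MTT was then added for 1 h at 37°C and formazan dissolved in DMSO. Absorbance was read at 550 nm relative to untreated cells, with the 1% Triton X-100 signal as background. Triplicate.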

HaCaT [13] = test: Cytotoxicity against human HaCaT assessed as LDH release at 6 to 60 uM; assay type: cell-based
Method in brief: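 HaCaT keratinocytes were seeded at 3,000 cells/well and grown to confluence in serum-free keratinocyte medium with BPE-rEGF. They were exposed overnight to 6 or 60 µM peptide in that medium. LDH release was measured against a 1% Triton X-100 control, with spontaneous release as background. Triplicate.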

Lipid bilayer [14] = test: Binding affinity to DOPC-cholesterol liposome at 10 to 1000 uM after 45 mins by ellipsometry in presence of NaCl; method in brief: as §3
Lipid bilayer [15] = test: Induction of DOPC-cholesterol liposome leakage in cell-free system at 0.1 to 1 uM after 45 mins; assay type: functional
Method in brief: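 Carboxyfluorescein-loaded (100 mM, self-quenching) DOPC-cholesterol 3:2 unilamellar liposomes, about 110 nm, at 10 µM lipid in Tris buffer at 37°C with stirring. Peptide was added at a single concentration per experiment, between 0.01 and 1 µM. After a 10 min baseline, fluorescence increase was followed for 45 min and the limiting leakage level taken.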

Stability [1] | Stability [3] | Stability [4] | Stability [7] | Activity (Lipid bilayer [10]) | Activity (Lipid bilayer [14]) | Structure (SMILES) | MIC (Staphylococcus aureus [2]) | MIC (Staphylococcus aureus [5]) | MIC (Staphylococcus aureus [6]) | MIC (Pseudomonas aeruginosa [8]) | MIC (Pseudomonas aeruginosa [9]) | Activity [11] | Activity (HaCaT [12]) | Activity (HaCaT [13]) | Activity (Lipid bilayer [15])
Stable | Stable | Stable | Stable |  |  | CC[C@@H](C)[C@@H](NC(=O)[C@H](CCCNC(=N)N)NC(=O)[C@H](CCC(N)=O)NC(=O)[C@@H](NC(=O)[C@H](NC(=O)[C@H](CCCNC(=N)N)NC(=O)[C@H](CCCCN)NC(=O)[C@@H](Cc1ccccc1)NC(=O)[C@H](CCC(=O)O)NC(C)=O)[C@H](C)CC)C(C)C)C(=O)N[C@@H](CCCCN)C(=O)N[C@@H](CC(=O)O)C(=O)N[C@H](Cc1ccccc1)C(=O)N[C@@H](CC(C)C)C(=O)N[C@@H](CCCNC(=N)N)C(=O)N[C@@H](CC(N)=O)C(=O)N[C@@H](CC(C)C)C(=O)N[C@H](C(N)=O)C(C)C |  |  |  |  |  |  |  |  | 
Unstable | Unstable | Unstable | Unstable | Active | inactive | CC[C@H](C)[C@H](NC(=O)[C@H](CCCNC(=N)N)NC(=O)[C@H](CCC(N)=O)NC(=O)[C@@H](NC(=O)[C@@H](NC(=O)[C@H](CCCNC(=N)N)NC(=O)[C@H](CCCCN)NC(=O)[C@H](Cc1ccccc1)NC(=O)[C@H](CCC(=O)O)NC(C)=O)[C@@H](C)CC)C(C)C)C(=O)N[C@@H](CCCCN)C(=O)N[C@@H](CC(=O)O)C(=O)N[C@@H](Cc1ccccc1)C(=O)N[C@@H](CC(C)C)C(=O)N[C@@H](CCCNC(=N)N)C(=O)N[C@@H](CC(N)=O)C(=O)N[C@@H](CC(C)C)C(=O)N[C@H](C(N)=O)C(C)C | 10 µM (≈ 22.2 µg/mL) | 5 µM (≈ 11.1 µg/mL) | 5 µM (≈ 11.1 µg/mL) | 10 µM (≈ 22.2 µg/mL) | 10 µM (≈ 22.2 µg/mL) | Toxic | Toxic | Toxic | 
 |  |  |  | Active |  | CC[C@H](C)[C@H](NC(=O)[C@H](CCCNC(=N)N)NC(=O)[C@H](CCC(N)=O)NC(=O)[C@@H](NC(=O)[C@H](NC(=O)[C@H](CCCNC(=N)N)NC(=O)[C@H](CCCCN)NC(=O)[C@@H](Cc1ccccc1)NC(=O)[C@@H](N)CCC(=O)O)[C@@H](C)CC)C(C)C)C(=O)N[C@@H](CCCCN)C(=O)N[C@@H](CC(=O)O)C(=O)N[C@H](Cc1ccccc1)C(=O)N[C@@H](CC(C)C)C(=O)N[C@@H](CCCNC(=N)N)C(=O)N[C@@H](CC(N)=O)C(=O)N[C@@H](CC(C)C)C(=O)N[C@H](C(=O)O)C(C)C |  |  |  |  |  |  |  |  | Active

Structure (SMILES) | Stability [1] | Stability [3] | Stability [4] | Stability [7] | Activity (Lipid bilayer [10]) | Activity (Lipid bilayer [14]) | MIC (Staphylococcus aureus [2]) | MIC (Staphylococcus aureus [5]) | MIC (Staphylococcus aureus [6]) | MIC (Pseudomonas aeruginosa [8]) | MIC (Pseudomonas aeruginosa [9]) | Activity [11] | Activity (HaCaT [12]) | Activity (HaCaT [13]) | Activity (Lipid bilayer [15])
CC[C@H](C)[C@H](NC(=O)[C@H](CCCCN)NC(=O)[C@H](CCC(=O)O)NC(=O)[C@H](CCCCN)NC(=O)[C@H](CO)NC(=O)[C@H](CCCCN)NC(=O)[C@H](CCCNC(=N)N)NC(=O)[C@H](Cc1ccccc1)NC(=O)[C@H](Cc1ccccc1)NC(=O)[C@H](CC(=O)O)NC(=O)CNC(=O)[C@H](CC(C)C)NC(=O)[C@@H](N)CC(C)C)C(=O)NCC(=O)N[C@@H](CCCCN)C(=O)N[C@@H](CCC(=O)O)C(=O)N[C@@H](Cc1ccccc1)C(=O)N[C@@H](CCCCN)C(=O)N[C@@H](CCCNC(=N)N)C(=O)N[C@H](C(=O)N[C@H](C(=O)N[C@@H](CCC(N)=O)C(=O)N[C@@H](CCCNC(=N)N)C(=O)N[C@H](C(=O)N[C@@H](CCCCN)C(=O)N[C@@H](CC(=O)O)C(=O)N[C@@H](Cc1ccccc1)C(=O)N[C@@H](CC(C)C)C(=O)N[C@@H](CCCNC(=N)N)C(=O)N[C@@H](CC(N)=O)C(=O)N[C@@H](CC(C)C)C(=O)N[C@H](C(=O)N1CCC[C@H]1C(=O)N[C@@H](CCCNC(=N)N)C(=O)N[C@H](C(=O)N[C@@H](CCC(=O)O)C(=O)N[C@@H](CO)C(=O)O)[C@@H](C)O)C(C)C)[C@@H](C)CC)C(C)C)[C@@H](C)CC [CATHELICIDIN] | Unstable | Unstable | Unstable | Unstable |  |  | 5 µM (≈ 22.5 µg/mL) | 2.5 µM (≈ 11.2 µg/mL) | 5 µM (≈ 22.5 µg/mL) | 2.5 µM (≈ 11.2 µg/mL) | 2.5 µM (≈ 11.2 µg/mL) |  |  |  | 
